Reference: ChEMBL document CHEMBL1806443, “Novel imidazo[4,5-b]pyridine and triaza-benzo[c]fluorene derivatives: synthesis, antiproliferative activity and DNA binding studies” (Eur J Med Chem, 2011)
The source made the active and inactive calls. The calls are words filed in the database; no cut-off is given here.

Columns and labels:
WI-38 [1] = assay: Antiproliferative activity against human WI38 cells after 72 hrs by MTT assay; type: cell-based
Method in brief: (§1)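 Monolayer cells in DMEM with 10% FBS, 2 mM L-glutamine, penicillin and streptomycin at 37 °C, 5% CO2. Seeded at 3000-6000 cells/well by doubling time on day 0. Five 10-fold dilutions (0.01–100 µM) were added and incubated 72 h. MTT read-out, converted to percentage growth. IC50 by linear regression between bracketing concentrations. Quadruplicate points, three independent experiments, ANOVA/Tukey p<0.05.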

MIA PaCa-2 [2] = assay: Antiproliferative activity against human MIAPaCa2 cells after 72 hrs by MTT assay; type: functional, cell-based; method in brief: as §1
SW-620 [3] = assay: Antiproliferative activity against human SW620 cells after 72 hrs by MTT assay; type: functional, cell-based; method in brief: as §1
HEp-2 [4] = assay: Antiproliferative activity against human Hep2 cells after 72 hrs by MTT assay; type: functional, cell-based; method in brief: as §1
SK-BR-3 [5] = assay: Antiproliferative activity against human SKBR3 cells after 72 hrs by MTT assay; type: functional, cell-based; method in brief: as §1
MCF7 [6] = assay: Antiproliferative activity against human MCF7 cells after 72 hrs by MTT assay; type: functional, cell-based; method in brief: as §1
HeLa [7] = assay: Antiproliferative activity against human HeLa cells after 72 hrs by MTT assay; type: functional, cell-based; method in brief: as §1
WI-38 [8] = assay: Cytostatic activity against human WI38 cells at 1 to 10 uM after 72 hrs by MTT assay; type: ADME, cell-based; conditions: wi-38, 72 h
Method in brief: (§2)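 Monolayers in DMEM with 10% FBS, 2 mM L-glutamine, penicillin and streptomycin (37 °C, 5% CO2) were seeded at 3000–6000 cells/well on day 0. Five 10-fold dilutions (0.01–100 µM) were added, followed by 72-h incubation and MTT read-out. Absorbances were converted to percentage growth by the NIH formulae. Each point was run in quadruplicate in three experiments; ANOVA with Tukey test.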

SW-620 [9] = assay: Cytostatic activity against human SW620 cells at 1 to 10 uM after 72 hrs by MTT assay; type: functional, cell-based; method in brief: as §2
MIA PaCa-2 [10] = assay: Cytostatic activity against human MIAPaCa2 cells at 1 to 10 uM after 72 hrs by MTT assay; type: functional, cell-based; method in brief: as §2
SK-BR-3 [11] = assay: Cytostatic activity against human SKBR3 cells at 1 to 10 uM after 72 hrs by MTT assay; type: functional, cell-based; method in brief: as §2
HEp-2 [12] = assay: Cytostatic activity against human Hep2 cells at 1 to 10 uM after 72 hrs by MTT assay; type: functional, cell-based; method in brief: as §2
MCF7 [13] = assay: Cytostatic activity against human MCF7 cells at 1 to 10 uM after 72 hrs by MTT assay; type: functional, cell-based; method in brief: as §2
HeLa [14] = assay: Cytostatic activity against human HeLa cells at 1 to 10 uM after 72 hrs by MTT assay; type: functional, cell-based; method in brief: as §2
WI-38 [15] = assay: Antiproliferative activity against human WI38 cells at 0.1 to 10 uM after 72 hrs by MTT assay; type: cell-based; conditions: wi-38, 72 h; method in brief: as §1
MIA PaCa-2 [16] = assay: Antiproliferative activity against human MIAPaCa2 cells at 0.1 to 10 uM after 72 hrs by MTT assay; type: functional, cell-based; method in brief: as §1
SK-BR-3 [17] = assay: Antiproliferative activity against human SKBR3 cells at 0.1 to 10 uM after 72 hrs by MTT assay; type: functional, cell-based; method in brief: as §1
SW-620 [18] = assay: Antiproliferative activity against human SW620 cells at 0.1 to 10 uM after 72 hrs by MTT assay; type: functional, cell-based; method in brief: as §1
HEp-2 [19] = assay: Antiproliferative activity against human Hep2 cells at 0.1 to 10 uM after 72 hrs by MTT assay; type: functional, cell-based; method in brief: as §1
MCF7 [20] = assay: Antiproliferative activity against human MCF7 cells at 0.1 to 10 uM after 72 hrs by MTT assay; type: functional, cell-based; method in brief: as §1
HeLa [21] = assay: Antiproliferative activity against human HeLa cells at 0.1 to 10 uM after 72 hrs by MTT assay; type: functional, cell-based; method in brief: as §1

Structure (SMILES)	IC50 (WI-38 [1]; Homo sapiens, WI-38, 72 h) [µM]	IC50 (MIA PaCa-2 [2]; Homo sapiens, MIA PaCa-2, 72 h) [µM]	IC50 (SW-620 [3]; Homo sapiens, SW-620, 72 h) [µM]	IC50 (HEp-2 [4]; Homo sapiens, HEp-2, 72 h) [µM]	IC50 (SK-BR-3 [5]; Homo sapiens, SK-BR-3, 72 h) [µM]	IC50 (MCF7 [6]; Homo sapiens, MCF7, 72 h) [µM]	IC50 (HeLa [7]; Homo sapiens, HeLa, 72 h) [µM]	Activity (WI-38 [8])	Activity (SW-620 [9])	Activity (MIA PaCa-2 [10])	Activity (SK-BR-3 [11])	Activity (HEp-2 [12])	Activity (MCF7 [13])	Activity (HeLa [14])	further results
O=[N+]([O-])c1ccc(Cl)c(/C=C/c2nc3ncccc3[nH]2)c1	61.6	38.8	52	49.4	1.8	53.6	45.1	–	–	–	–	–	–	–	–
C(=C\c1nc2ncccc2[nH]1)/c1ccccc1	3.87	4.39	4.64	3.89	2.06	7.57	2.22	Toxic	Active	Active	Active	Active	Active	Active	–
N#Cc1ccc(/C=C/c2nc3ncc(Br)cc3[nH]2)cc1	6.76	8.17	7.11	5.69	4.31	7.82	2.88	Toxic	Active	Active	Active	Active	Active	Active	–
Nc1ccc2c(ccc3nc4ncc(Br)cc4n32)c1 [listing 1 of 3 here]	–	–	–	–	–	–	–	–	Active	Active	Active	Active	Active	Active	–
C[n+]1cccc2c1nc1ccc3cc([N+](=O)[O-])ccc3n12	> 100	> 100	26.7	31.5	33.6	> 100	11.4	–	–	–	–	–	–	–	–
Nc1ccc2c(ccc3nc4ncc(Br)cc4n32)c1 [listing 2 of 3 here]	–	–	–	–	–	–	–	–	–	–	–	–	–	–	IC50 (WI-38 [1]; wi-38): 85.1 µM; IC50 (MIA PaCa-2 [2]; mia paca-2): 40.3 µM; IC50 (SW-620 [3]; sw-620): 40.7 µM; IC50 (HEp-2 [4]; hep-2): 21.6 µM; IC50 (SK-BR-3 [5]; sk-br-3): 7.56 µM; IC50 (MCF7 [6]; mcf7): 67.3 µM; IC50 (HeLa [7]; hela): 37.7 µM
c1cnc2ccc3nc4ncccc4n3c2c1	> 100	> 100	> 100	> 100	> 100	> 100	> 100	–	–	–	–	–	–	–	–
Nc1ccc2c(ccc3nc4ncc(Br)cc4n32)c1 [listing 3 of 3 here]	85.4	33	38.6	14.1	7.76	61.7	30.9	Toxic	–	–	–	–	–	–	–
Clc1ccccc1/C=C/c1nc2ncccc2[nH]1	> 100	59.1	50.9	29.3	5.79	25.6	31.6	Toxic	Active	Active	Active	Active	Active	Active	–
O=[N+]([O-])c1ccc2c(ccc3nc4ncc(Br)cc4n32)c1	> 100	63.5	61.2	31.1	8.11	> 100	13.4	–	–	–	–	–	–	–	–
Clc1cccnc1/C=C/c1nc2ncccc2[nH]1	> 100	> 100	> 100	> 100	53.1	> 100	> 100	–	–	–	–	–	–	–	–
O=c1[nH]cc(F)c(=O)[nH]1 [FLUOROURACIL]	18.5	11.5	3.38	> 100	38.2	42	10.3	–	–	–	–	–	–	–	–
O=[N+]([O-])c1ccc2c(ccc3nc4ncccc4n32)c1	75.7	> 100	> 100	> 100	42.7	> 100	52.8	–	–	–	–	–	–	–	–
c1ccc2c(c1)ccc1nc3ncccc3n12 [7,8,11b-triazabenzo[c]fluorene]	47.4	80.5	78.3	52.3	83.5	75.5	14.3	–	–	–	–	–	–	–	–
N#Cc1ccc2ccc3nc4ncccc4n3c2c1	51.5	> 100	> 100	47.3	67.7	> 100	39.5	–	–	–	–	–	–	–	–
O=[N+]([O-])c1ccc(Cl)c(/C=C/c2nc3ncc(Br)cc3[nH]2)c1	6.48	30.6	7.99	0.91	59.9	8.81	3.68	Toxic	Active	Active	Active	Active	Active	Active	–
Nc1ccc2c(ccc3nc4ncccc4n32)c1	–	–	–	–	–	–	–	–	–	–	–	–	–	–	IC50 (MIA PaCa-2 [2]; mia paca-2): 43.4 µM; IC50 (SW-620 [3]; sw-620): 25.9 µM; IC50 (HEp-2 [4]; hep-2): 26.7 µM; IC50 (SK-BR-3 [5]; sk-br-3): 3.64 µM; IC50 (MCF7 [6]; mcf7): 56 µM; IC50 (HeLa [7]; hela): 27.2 µM
N#Cc1ccc(/C=C/c2nc3ncccc3[nH]2)cc1	> 100	> 100	> 100	84.9	86.6	12.9	47.1	–	–	–	–	–	–	–	–
Brc1cnc2nc3ccc4ccc(C5=NCCN5)cc4n3c2c1.Cl	3.71	4.74	3.67	4.01	5.52	8.43	1.1	Toxic	Active	Active	Active	Active	Active	Active	Activity (WI-38 [15]): Toxic; Activity (MIA PaCa-2 [16]): Active; Activity (SK-BR-3 [17]): Active; Activity (SW-620 [18]): Active; Activity (HEp-2 [19]): Active; Activity (MCF7 [20]): Active; Activity (HeLa [21]): Active
